Values after ≈ are worked out from the molar mass of the structure shown.
Tests used:
Assay type in all cases: functional, cell-based
[1] = tested on: HepG2; assay: Cytotoxicity against human HepG2 cells after 3 days by MTT assay; settings: HepG2, 72 h
Outline: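 Freshly trypsinized cells seeded at 5000-10 000 per well; test agents added from DMSO stock. After 3 days in culture, attached cells incubated with MTT (0.5 mg/mL, 1 h), then solubilized in DMSO; absorbance read at 550 nm.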

[2] = tested on: MDA-MB-231; assay: Cytotoxicity against human MDA-MB-231 cells after 3 days by MTT assay; settings: MDA-MB-231, 72 h
Outline: (§1)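 Freshly trypsinized cells seeded at 5000-10 000 per well; test agents added from DMSO stock. After 3 days in culture, attached cells incubated with MTT (0.5 mg/mL, 1 h), then solubilized in DMSO; absorbance read at 550 nm. IC50 taken as concentration reducing cell growth by 50%.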

[3] = tested on: MCF7; assay: Cytotoxicity against human MCF7 cells after 3 days by MTT assay; settings: MCF7, 72 h; outline: as §1
[4] = tested on: A549; assay: Cytotoxicity against human A549 cells after 3 days by MTT assay; settings: A549, 72 h; outline: as §1
[5] = tested on: KB; assay: Cytotoxicity against human KB cells

Q: What does the source list for `CC(=O)O[C@H]1C[C@@H](C)O[C@H]2O[C@@H]3C[C@@H]4CC[C@@H]5[C@H](CC[C@]6(C)[C@@H](C7=CC(=O)OC7)[C@H](O)C[C@]56O)[C@@]4(C=O)C[C@H]3O[C@]21O`?
A: IC50 [1]: 0.51 µg/mL (≈ 0.863 µM); IC50 [2]: 1.52 µg/mL (≈ 2.57 µM); IC50 [3]: 1 µg/mL (≈ 1.69 µM); IC50 [4]: 0.14 µg/mL (≈ 0.237 µM)

Q: Which IC50 [1] does the source give for `C[C@@H]1C[C@@H](O)[C@]2(O)O[C@@H]3C[C@@]4(C=O)[C@@H](CC[C@@H]5[C@@H]4CC[C@]4(C)[C@@H](C6=CC(=O)OC6)CC[C@]54O)C[C@H]3O[C@@H]2O1` [CALACTIN] here?
A: Its IC50 is 0.02 µg/mL (≈ 0.0375 µM).

Q: What about the IC50 [2] of the same compound?
A: The IC50 was 0.03 µg/mL (≈ 0.0563 µM).

Q: What about the IC50 [3] of the same compound?
A: The IC50 was 0.01 µg/mL (≈ 0.0188 µM).

Q: What about the IC50 [4] of the same compound?
A: The IC50 was 0.0029 µg/mL (≈ 0.00544 µM).

Q: How did the IC50 [1] turn out when `C[C@@H]1CC(=O)[C@]2(O)O[C@@H]3C[C@@]4(C=O)[C@@H](CC[C@@H]5[C@@H]4CC[C@]4(C)[C@@H](C6=CC(=O)OC6)CC[C@]54O)C[C@H]3O[C@@H]2O1` [USCHARIDIN] was run?
A: The IC50 was 0.04 µg/mL (≈ 0.0754 µM).

Q: And the IC50 [2]?
A: Its IC50 is 0.09 µg/mL (≈ 0.17 µM).

Q: What about the IC50 [3] of the same compound?
A: Its IC50 is 0.04 µg/mL (≈ 0.0754 µM).

Q: And the IC50 [4]?
A: The IC50 was 0.01 µg/mL (≈ 0.0188 µM).

Q: For `COc1cccc2c1C(=O)c1c(O)c3c(c(O)c1C2=O)C[C@@](O)(C(=O)CO)C[C@@H]3O[C@H]1C[C@H](N)[C@H](O)[C@H](C)O1` [DOXORUBICIN], which IC50 [3] is on record?
A: Its IC50 is 0.56 µg/mL (≈ 1.03 µM).

Q: And the IC50 [4]?
A: Its IC50 is 0.79 µg/mL (≈ 1.45 µM).

Q: With `CC(=O)O[C@@H]1C[C@]2(O)[C@@H]3CC[C@H]4C[C@H]5O[C@@H]6O[C@H](C)C[C@H](O)[C@]6(O)O[C@@H]5C[C@]4(C=O)[C@H]3CC[C@]2(C)[C@H]1C1=CC(=O)OC1` as the compound, how does the IC50 [1] read?
A: The IC50 was 0.39 µg/mL (≈ 0.66 µM).

Q: And the IC50 [2]?
A: Its IC50 is 0.49 µg/mL (≈ 0.83 µM).

Q: What about the IC50 [3] of the same compound?
A: The IC50 was 0.28 µg/mL (≈ 0.474 µM).

Q: What about the IC50 [4] of the same compound?
A: Its IC50 is 0.11 µg/mL (≈ 0.186 µM).

Q: With `CC(=O)O[C@H]1C[C@@H](C)O[C@H]2O[C@@H]3C[C@@H]4CC[C@@H]5[C@H](CC[C@]6(C)[C@@H](C7=CC(=O)OC7)CC[C@]56O)[C@@]4(C=O)C[C@H]3O[C@]21O` [ASCLEPIN] as the compound, how does the IC50 [1] read?
A: The IC50 was 0.05 µg/mL (≈ 0.087 µM).

Q: And the IC50 [2]?
A: Its IC50 is 0.06 µg/mL (≈ 0.104 µM).

Q: What about the IC50 [3] of the same compound?
A: Its IC50 is 0.02 µg/mL (≈ 0.0348 µM).

Q: What about the IC50 [4] of the same compound?
A: The IC50 was 0.01 µg/mL (≈ 0.0174 µM).

Q: `C[C@]12CC[C@H](O)C[C@H]1CC[C@@H]1[C@@H]2CC[C@]2(C)[C@@H](C3=CC(=O)OC3)CC[C@]12O` [DIGITOXIGENIN] was tested. Which IC50 [1] did it give?
A: Its IC50 is 0.12 µg/mL (≈ 0.32 µM).

Q: What about the IC50 [2] of the same compound?
A: The IC50 was 1.9 µg/mL (≈ 5.07 µM).

Q: And the IC50 [3]?
A: Its IC50 is 1.69 µg/mL (≈ 4.51 µM).

Q: What about the IC50 [4] of the same compound?
A: The IC50 was 0.24 µg/mL (≈ 0.641 µM).

Q: For `C[C@@H]1C[C@@]2(N=CCS2)[C@]2(O)O[C@@H]3C[C@@]4(C=O)[C@@H](CC[C@@H]5[C@@H]4CC[C@]4(C)[C@@H](C6=CC(=O)OC6)CC[C@]54O)C[C@H]3O[C@@H]2O1` [USCHARIN], which IC50 [1] is on record?
A: The IC50 was 1.1 µg/mL (≈ 1.87 µM).

Q: And the IC50 [2]?
A: The IC50 was 0.1 µg/mL (≈ 0.17 µM).

Q: What about the IC50 [3] of the same compound?
A: Its IC50 is 0.04 µg/mL (≈ 0.0681 µM).

Q: What about the IC50 [4] of the same compound?
A: The IC50 was 0.01 µg/mL (≈ 0.017 µM).

Q: For `C[C@@H]1C[C@H](O)[C@]2(O)O[C@@H]3C[C@@]4(C=O)[C@@H](CC[C@@H]5[C@@H]4CC[C@]4(C)[C@@H](C6=CC(=O)OC6)CC[C@]54O)C[C@H]3O[C@@H]2O1` [CALOTROPIN], which IC50 [1] is on record?
A: The IC50 was 0.11 µg/mL (≈ 0.207 µM).

Q: What about the IC50 [2] of the same compound?
A: Its IC50 is 0.16 µg/mL (≈ 0.3 µM).

Q: And the IC50 [5]?
A: Its IC50 is 0.015 µg/mL (≈ 0.0282 µM).

Q: And the IC50 [3]?
A: The IC50 was 0.08 µg/mL (≈ 0.15 µM).

Q: What about the IC50 [4] of the same compound?
A: Its IC50 is 0.02 µg/mL (≈ 0.0375 µM).

Q: With `CC(=O)O[C@H]1C[C@@H](C)O[C@H]2O[C@@H]3C[C@@H]4CC[C@@H]5[C@H](CC[C@]6(C)[C@@H](C7=CC(=O)OC7)[C@H](OC(C)=O)C[C@]56O)[C@@]4(C=O)C[C@H]3O[C@]21O` as the compound, how does the IC50 [1] read?
A: The IC50 was 0.13 µg/mL (≈ 0.205 µM).

Q: And the IC50 [2]?
A: Its IC50 is 0.39 µg/mL (≈ 0.616 µM).

Q: And the IC50 [3]?
A: The IC50 was 0.17 µg/mL (≈ 0.269 µM).

Q: What about the IC50 [4] of the same compound?
A: The IC50 was 0.02 µg/mL (≈ 0.0316 µM).

Q: Which results are given for `C[C@@H]1C[C@@H](O)[C@]2(O)O[C@@H]3C[C@@]4(C=O)[C@@H](CC[C@@H]5[C@@H]4CC[C@]4(C)[C@@H](C6=CC(=O)OC6)C[C@@H](O)[C@]54O)C[C@H]3O[C@@H]2O1`?
A: IC50 [1]: 0.16 µg/mL (≈ 0.292 µM); IC50 [2]: 0.45 µg/mL (≈ 0.82 µM); IC50 [3]: 0.38 µg/mL (≈ 0.693 µM); IC50 [4]: 0.07 µg/mL (≈ 0.128 µM)

Q: Which results are given for `C[C@@H]1C[C@H](O)[C@]2(O)O[C@@H]3C[C@@]4(C=O)[C@@H](CC[C@@H]5[C@@H]4CC[C@]4(C)[C@@H](C6=CC(=O)OC6)C[C@@H](O)[C@]54O)C[C@H]3O[C@@H]2O1`?
A: IC50 [1]: 0.15 µg/mL (≈ 0.273 µM); IC50 [2]: 0.98 µg/mL (≈ 1.79 µM); IC50 [3]: 0.48 µg/mL (≈ 0.875 µM); IC50 [4]: 0.1 µg/mL (≈ 0.182 µM)

From ChEMBL document CHEMBL1151266, “Cytotoxic principles from the formosan milkweed, Asclepias curassavica” (J Nat Prod, 2005)
